Laboratory results published in ChEMBL document CHEMBL5346895, “Small molecule inhibitors of intestinal epithelial anion exchanger SLC26A3 (DRA) with a luminal, extracellular site of action” (Eur J Med Chem, 2023).
Calls of active or inactive are those of the source. The calls are words filed in the database; no cut-off is given here.

Experiments:
Mus musculus = test: Effect on loperamide-induced constipation in CD-1 mouse assessed as increase in stool weight at 10 mg/kg, po via gavage administered 1 hr prior to loperamide administration measured for 3 hrs; assay type: functional, organism-based; settings: time 4.0 hrs
Summary of the method: (§1)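 CD1 mice (bred in house, 8–12 weeks). Test compound given by oral gavage at 10 mg/kg in saline with 5% DMSO and 10% Kolliphor-HS, or vehicle alone, 1 h before loperamide (0.3 mg/kg ip in PBS with 5% ethanol). Mice then held in metabolic cages with free food and water. Stool collected over 3 h for total weight and pellet count. Water content from wet vs dry stool weight.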

[1] = Effect on loperamide-induced constipation in CD-1 mouse assessed as stool hydration at 10 mg/kg, po via gavage administered 1 hr prior to loperamide administration measured for 3 hrs (reference value: 49 +/- 2 %); assay type: functional; settings: time 4 hrs; summary of the method: as §1

O=c1cc(COc2ccccc2Cl)nc2scc(-c3ccccc3)n12
Activity (Mus musculus): Active
Activity [1]: 55%
